Among the data in ChEMBL document CHEMBL1153921, “Design, synthesis, and biological evaluation of novel 1-(1H-1,2,4-triazole-1-yl)-2-(2,4-difluorophenyl)-3-substituted benzylamino-2-propanols” (2009) are MIC80 values, retold here.

Common to all, as to type: functional
One assay deals with Candida albicans. Description: Antimicrobial activity against Candida albicans by micro-broth dilution method. Summed up:
(§1)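 ATCC standard strains. Broth microdilution in 96-well plates following NCCLS M27-A2 (reference broth dilution method for yeasts). Endpoint is MIC80, the lowest concentration giving 80% growth inhibition. Marketed reference antifungals ran alongside as positive controls.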
(Dilution methods test growth across graded concentrations, often in twofold steps.)

The subject of the next assay is Pichia kudriavzevii. The assay is described as follows: Antimicrobial activity against Candida krusei by micro-broth dilution method. Summed up: (§2)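 Clinical isolates. Tested by broth microdilution in 96-well plates following NCCLS M27-A2. MIC80, the minimum concentration inhibiting growth by 80%, was recorded. Marketed reference antifungals were included as positive controls.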

A further assay deals with Aspergillus fumigatus. Description: Antimicrobial activity against Aspergillus fumigatus by micro-broth dilution method. Summed up: as §2
The test system of another assay is Cryptococcus neoformans. Description: Antimicrobial activity against Cryptococcus neoformans by micro-broth dilution method. In outline: as §1
The subject of another assay is Trichophyton rubrum. Description: Antimicrobial activity against Trichophyton rubrum by micro-broth dilution method. Summed up: as §2
For a further assay, the system named is Candida tropicalis. Description: Antimicrobial activity against Candida tropicalis by micro-broth dilution method. In outline: as §2
The subject of a further assay is Nannizzia gypsea. Description: Antimicrobial activity against Microsporum gypseum by micro-broth dilution method. In outline:
as §2

The next assay relates to Candida parapsilosis. The assay is described as follows: Antimicrobial activity against Candida parapsilosis by micro-broth dilution method. Conditions: Lodderomyces parapsilosis. Summed up: as §2

Converted amounts (≈) assume the structure as drawn.

By MIC80 is commonly meant an inhibitory concentration at the 80% level, which refers to growth in some studies and to a panel of isolates in others. A higher MIC80 goes with weaker potency. Regarding `CCCN(Cc1ccccc1)CC(O)(Cn1cncn1)c1ccc(F)cc1F` (centres undefined), the MIC80 with Candida albicans was 0.0156 µg/mL (≈ 0.0404 µM); in the assay on Pichia kudriavzevii, 0.0625 µg/mL (≈ 0.162 µM); against Aspergillus fumigatus, greater than 64 µg/mL; with Cryptococcus neoformans it was 0.0625 µg/mL (≈ 0.162 µM); against Trichophyton rubrum it was 0.0625 µg/mL (≈ 0.162 µM); in the assay on Candida tropicalis, 0.0625 µg/mL (≈ 0.162 µM). The MIC80 against Nannizzia gypsea came out at 0.0156 µg/mL (≈ 0.0404 µM); against Candida parapsilosis, 0.0625 µg/mL (≈ 0.162 µM).

For the compound `CCCN(Cc1ccccc1F)CC(O)(Cn1cncn1)c1ccc(F)cc1F` (centres undefined), the MIC80 was 0.0156 µg/mL (≈ 0.0386 µM) in the assay with Candida albicans; 0.0625 µg/mL (≈ 0.155 µM) with Pichia kudriavzevii; greater than 64 µg/mL against Aspergillus fumigatus; 0.25 µg/mL (≈ 0.618 µM) in the assay with Cryptococcus neoformans; 1 µg/mL (≈ 2.47 µM) against Trichophyton rubrum; 0.0625 µg/mL (≈ 0.155 µM) in the assay on Candida tropicalis. The figures for the MIC80 with Nannizzia gypsea and against Candida parapsilosis were 0.0156 µg/mL (≈ 0.0386 µM) and 0.0625 µg/mL (≈ 0.155 µM), respectively.

As for `CC(C)N(Cc1ccc(Cl)cc1)CC(O)(Cn1cncn1)c1ccc(F)cc1F` (centres undefined), the MIC80 came out at 0.0625 µg/mL (≈ 0.148 µM) in the assay on Candida albicans; 0.0625 µg/mL (≈ 0.148 µM) in the assay on Pichia kudriavzevii; 1 µg/mL (≈ 2.38 µM) with Aspergillus fumigatus; 0.25 µg/mL (≈ 0.594 µM) against Cryptococcus neoformans; 0.25 µg/mL (≈ 0.594 µM) against Trichophyton rubrum; 0.25 µg/mL (≈ 0.594 µM) with Candida tropicalis. The MIC80 against Nannizzia gypsea and against Candida parapsilosis was 0.0625 µg/mL (≈ 0.148 µM) in each case.

Regarding `CC(C)N(Cc1ccc(Br)cc1)CC(O)(Cn1cncn1)c1ccc(F)cc1F` (centres undefined), the MIC80 in the assay on Candida albicans is 0.0039 µg/mL (≈ 0.00838 µM); in the assay with Pichia kudriavzevii it was 0.25 µg/mL (≈ 0.537 µM); in the assay on Aspergillus fumigatus, 4 µg/mL (≈ 8.6 µM); against Cryptococcus neoformans it was 0.25 µg/mL (≈ 0.537 µM); with Trichophyton rubrum, 0.0625 µg/mL (≈ 0.134 µM); in the assay with Candida tropicalis it was 0.0625 µg/mL (≈ 0.134 µM). The values for the MIC80 with Nannizzia gypsea and in the assay with Candida parapsilosis were 0.0156 µg/mL (≈ 0.0335 µM) and 0.0625 µg/mL (≈ 0.134 µM), respectively.

For `CC(C)N(Cc1cccc(Cl)c1)CC(O)(Cn1cncn1)c1ccc(F)cc1F` (centres undefined), the MIC80 in the assay on Candida albicans is 0.0156 µg/mL (≈ 0.0371 µM); with Pichia kudriavzevii it was 0.25 µg/mL (≈ 0.594 µM); with Aspergillus fumigatus, greater than 64 µg/mL; with Cryptococcus neoformans, 1 µg/mL (≈ 2.38 µM); against Trichophyton rubrum it was 0.25 µg/mL (≈ 0.594 µM); in the assay on Candida tropicalis it was 1 µg/mL (≈ 2.38 µM). The MIC80 against Nannizzia gypsea is 1 µg/mL (≈ 2.38 µM); against Candida parapsilosis, 0.25 µg/mL (≈ 0.594 µM).

`CCCN(Cc1ccc(F)cc1)CC(O)(Cn1cncn1)c1ccc(F)cc1F` (centres undefined): the MIC80 in the assay with Candida albicans was 0.0625 µg/mL (≈ 0.155 µM); with Pichia kudriavzevii, 0.0625 µg/mL (≈ 0.155 µM); against Aspergillus fumigatus it was greater than 64 µg/mL; with Cryptococcus neoformans, 0.0625 µg/mL (≈ 0.155 µM); against Trichophyton rubrum, 1 µg/mL (≈ 2.47 µM); in the assay with Candida tropicalis, 0.25 µg/mL (≈ 0.618 µM). In addition, the figures for the MIC80 against Nannizzia gypsea and with Candida parapsilosis were 0.0039 µg/mL (≈ 0.00964 µM) and 0.0625 µg/mL (≈ 0.155 µM), respectively.

For `CCCN(Cc1ccc(CC)cc1)CC(O)(Cn1cncn1)c1ccc(F)cc1F` (centres undefined), the MIC80 with Candida albicans was 0.0156 µg/mL (≈ 0.0376 µM); against Pichia kudriavzevii, 1 µg/mL (≈ 2.41 µM); with Aspergillus fumigatus, greater than 64 µg/mL; against Cryptococcus neoformans, 1 µg/mL (≈ 2.41 µM); against Trichophyton rubrum it was 1 µg/mL (≈ 2.41 µM); against Candida tropicalis, 0.25 µg/mL (≈ 0.603 µM). Also, the MIC80 against Nannizzia gypsea and with Candida parapsilosis was 0.25 µg/mL (≈ 0.603 µM) in each case.

Turning to `CCCN(Cc1cccc(Cl)c1)CC(O)(Cn1cncn1)c1ccc(F)cc1F` (centres undefined), the MIC80 against Candida albicans was 0.0625 µg/mL (≈ 0.148 µM); against Pichia kudriavzevii, 0.25 µg/mL (≈ 0.594 µM); in the assay with Aspergillus fumigatus, greater than 64 µg/mL; in the assay with Cryptococcus neoformans, 0.25 µg/mL (≈ 0.594 µM); against Trichophyton rubrum, 4 µg/mL (≈ 9.5 µM); in the assay on Candida tropicalis, 0.25 µg/mL (≈ 0.594 µM). The MIC80 turned out to be 0.0625 µg/mL (≈ 0.148 µM) against Nannizzia gypsea and 0.25 µg/mL (≈ 0.594 µM) in the assay on Candida parapsilosis.

As for `CC(C)N(Cc1ccccc1F)CC(O)(Cn1cncn1)c1ccc(F)cc1F` (centres undefined), the MIC80 in the assay with Candida albicans is 0.0625 µg/mL (≈ 0.155 µM); in the assay with Pichia kudriavzevii, 0.25 µg/mL (≈ 0.618 µM); against Aspergillus fumigatus, greater than 64 µg/mL; in the assay on Cryptococcus neoformans, 0.25 µg/mL (≈ 0.618 µM); against Trichophyton rubrum, 1 µg/mL (≈ 2.47 µM); against Candida tropicalis, 0.25 µg/mL (≈ 0.618 µM). Besides, the MIC80 against Nannizzia gypsea and with Candida parapsilosis was 0.0625 µg/mL (≈ 0.155 µM) each time.

As for `CCCN(Cc1ccc(C)cc1)CC(O)(Cn1cncn1)c1ccc(F)cc1F` (centres undefined), the MIC80 against Candida albicans was 0.0625 µg/mL (≈ 0.156 µM); against Pichia kudriavzevii, 0.0625 µg/mL (≈ 0.156 µM); with Aspergillus fumigatus it was greater than 64 µg/mL; against Cryptococcus neoformans, 0.25 µg/mL (≈ 0.624 µM); against Trichophyton rubrum, 0.25 µg/mL (≈ 0.624 µM); in the assay on Candida tropicalis, 0.0625 µg/mL (≈ 0.156 µM). The MIC80 was determined as 0.0156 µg/mL (≈ 0.039 µM) in the assay with Nannizzia gypsea and 0.0625 µg/mL (≈ 0.156 µM) against Candida parapsilosis.

Take `CCCN(Cc1ccccc1Br)CC(O)(Cn1cncn1)c1ccc(F)cc1F` (centres undefined): the MIC80 in the assay on Candida albicans was 0.0625 µg/mL (≈ 0.134 µM); against Pichia kudriavzevii it was 0.25 µg/mL (≈ 0.537 µM); with Aspergillus fumigatus, greater than 64 µg/mL; in the assay with Cryptococcus neoformans it was 0.25 µg/mL (≈ 0.537 µM); in the assay with Trichophyton rubrum, 1 µg/mL (≈ 2.15 µM); in the assay with Candida tropicalis, 0.25 µg/mL (≈ 0.537 µM). Besides, the MIC80 worked out at 0.0625 µg/mL (≈ 0.134 µM) against Nannizzia gypsea and 0.0039 µg/mL (≈ 0.00838 µM) against Candida parapsilosis.

Consider `CCCN(Cc1ccc(Br)cc1)CC(O)(Cn1cncn1)c1ccc(F)cc1F` (centres undefined), for which the MIC80 against Candida albicans is 0.0625 µg/mL (≈ 0.134 µM); against Pichia kudriavzevii, 0.25 µg/mL (≈ 0.537 µM); with Aspergillus fumigatus, greater than 64 µg/mL; against Cryptococcus neoformans, 0.25 µg/mL (≈ 0.537 µM); in the assay on Trichophyton rubrum, 0.25 µg/mL (≈ 0.537 µM); against Candida tropicalis it was 0.0625 µg/mL (≈ 0.134 µM). Besides, the MIC80 was 0.0625 µg/mL (≈ 0.134 µM) against Nannizzia gypsea and 0.0156 µg/mL (≈ 0.0335 µM) with Candida parapsilosis.

Turning to `Cc1ccccc1CN(CC(O)(Cn1cncn1)c1ccc(F)cc1F)C(C)C` (centres undefined), the MIC80 against Candida albicans is 0.0156 µg/mL (≈ 0.039 µM); with Pichia kudriavzevii, 0.25 µg/mL (≈ 0.624 µM); in the assay on Aspergillus fumigatus, greater than 64 µg/mL; against Cryptococcus neoformans, 0.25 µg/mL (≈ 0.624 µM); in the assay on Trichophyton rubrum, 0.25 µg/mL (≈ 0.624 µM); against Candida tropicalis, 0.25 µg/mL (≈ 0.624 µM). In addition, the MIC80 against Nannizzia gypsea and against Candida parapsilosis was 0.0625 µg/mL (≈ 0.156 µM) each time.
